DDE Tn7 FP inh: disrupts Tn7 cyclic peptide binding to fibrin D-Dimer-E complex. P02675. FP displacement of FITC-Tn7 peptide from fibrin DD(E); 0% = median of compound wells per plate. inhibition, % at 8.3 µM. AID 720508. actives 0.13% (n = 370,000);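 active = inhibition above the mean of compounds falling within the control limits plus 3 SD of them, cut at about 14% in these data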;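 note: 0% = plate median of compound wells and 100% = 10 µM Aha-Tn7 peptide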
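assay system = human clot-derived fibrin DD(E) complex | quantity = Fibrin-DD(E) at 2 µM final | timing = 10 min preincubation, 3 h with tracer, room temperature | signal = fluorescence polarization | measure = percent inhibition | benchmarks = high control wells with 10 µM unlabelled Aha-Tn7 peptide (full inhibition) | replicates = singlicate testing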
DDE Tn6 FP inh: DD(E)-Tn6 binding inhibition, primary FP screen; inhibition, % at 8.3 µM; P02675; actives 0.21% (n = 370,000); Fibrin DD(E) TRITC-Tn6 fluorescence polarization displacement;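 active = inhibition above a per-campaign cutoff: mean of compounds within control limits plus 3 SD, cut at about 15% in these data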;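 note: 0% = median of all compound wells on the plate and 100% = blocking peptide control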
Neddyl block: blocks human cullin neddylation; TR-FRET cullin neddylation, biochemical; P61081+Q13564; inhibition, % at 25 µM; actives 0.58% (n = 360,000); in the data active = inhibition above about 36%
PKA-R2B activ: PKA-R2B complex activation; activation, % at 11.4 µM; PKA-R2B holoenzyme dissociation, Cy5-IP20 fluorescence polarization; R2B truncated from residue 108, S112A mutant; 0% DMSO only, 100% 113 µM cGMP; P22694+P31323; actives 0.079% (n = 340,000);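 active = activation above a cutoff set at the mean over all compounds plus 3 SD, cut at about 18% in these data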;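 note: higher means more holoenzyme dissociation and a rise in polarization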
Target sequence (P31323 whole entry, looked up, other chains not shown, the tested form may be a part): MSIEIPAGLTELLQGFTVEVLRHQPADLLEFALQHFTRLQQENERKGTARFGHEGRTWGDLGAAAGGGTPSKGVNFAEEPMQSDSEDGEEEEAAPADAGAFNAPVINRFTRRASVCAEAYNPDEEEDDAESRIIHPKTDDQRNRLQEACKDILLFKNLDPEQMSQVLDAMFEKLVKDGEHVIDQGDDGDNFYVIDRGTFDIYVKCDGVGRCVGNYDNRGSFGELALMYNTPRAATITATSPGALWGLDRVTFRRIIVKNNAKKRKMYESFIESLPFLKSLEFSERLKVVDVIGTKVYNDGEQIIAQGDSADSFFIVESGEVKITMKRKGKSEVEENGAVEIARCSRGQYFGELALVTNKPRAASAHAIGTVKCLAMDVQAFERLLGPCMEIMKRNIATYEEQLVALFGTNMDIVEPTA
PKA-R1A act: activates the PKA-R1A holoenzyme complex; PKA-R1A dissociation, Cy5-IP20 fluorescence polarization; scaled: DMSO 0%, 113 µM cGMP 100%; actives 0.083% (n = 340,000); activation, % at 11.4 µM; P00514+P68181;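 active = percent activation above the mean of all tested compounds plus 3 SD, cut at about 19% in these data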;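 note: higher means more PKAc released from R1A so a rise in polarization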
An asterisk follows results filed as active; i = inactive; nt = not tested or not shown; + = active, no number. Shown are actives, neighbours in structure and some others; about 1% of the full set was active somewhere.

SMILES	DDE Tn7 FP inh	DDE Tn6 FP inh	Neddyl block	PKA-R2B activ	PKA-R1A act
Cc1ccc(Cn2c(=N)c(C(=O)NCc3ccco3)cc3c(=O)n4ccccc4nc32)cc1	0.5	-0.7	62.9*	-17.6	-4.3
COc1ccc(OC)c(NC(=O)Nc2ccc(O)c3ccccc23)c1	6.8	-4.3	40.4*	-11.4	-16.5
CCCCNC(=O)C[C@H]1C[C@@]2(C(=O)OC)C(=C[C@H](C(C)(C)C)O[C@@H]2C)N(CCc2ccc(OC)c(OC)c2)C1=O	-3.3	10.9	nt	nt	nt
CN1CCCN(c2cc(-c3ccc4ccccc4c3)nc3ccnn23)CC1	-8.7	8.4	46.1*	nt	nt
CCOc1ccc(C(=O)NCC(c2cccs2)N2CCOCC2)cc1 (stereo unspecified)	-3.0	-1.2	-1.7	-10.9	-5.8
COc1cccc2cc(-c3nc(-c4cccs4)cs3)c(=O)oc12	-2.4	-7.0	45.8*	4.3	4.0
Nc1ccn([C@@H]2O[C@H](C(=O)N[C@H](Cc3ccccc3)C(=O)NCC(F)(F)F)[C@@H](O)[C@H]2O)c(=O)n1	-5.1	4.4	nt	nt	nt
Cc1[nH]n(-c2ccccc2)c(=O)c1/C=N/NC(=O)c1ccc(O)cc1O	nt	nt	60.9*	6.1	-1.0
CC(NC(=O)Cc1ccccc1)c1ccc(F)cc1 (stereo unspecified)	-7.2	2.5	4.3	-8.5	-1.2
Cc1cccc(N=c2oc3cc(O)ccc3cc2C(N)=O)c1	5.9	-6.1	62.1*	2.6	-4.4
COC(=O)c1ccc(C=NNC(=O)c2cc(-c3ccc(C)c(C)c3)n[nH]2)cc1	-2.0	4.7	nt	nt	nt
C[C@H]1[C@@H](N)CC[C@@]23CCCN2C(=O)CCC[C@@H]13	-2.6	-2.8	nt	nt	nt
CCOC(=O)N1CCN(Cc2nc(-c3cccc(Cl)c3)no2)CC1	-1.6	-8.5	-0.6	-11.5	-13.9
Cc1ccc(C(=O)O)cc1-c1ccc(/C=C2/NC(=O)N(c3ccccc3)C2=O)o1	4.4	5.9	47.4*	3.7	-2.3
CCN(CC)c1cc(C)c2cc(NC(=O)c3ccccc3F)ccc2n1	-1.8	0.2	14.9	-8.0	2.4
COc1ccc(C(=O)NC(=S)NNC(=O)c2ccccc2C)cc1	2.8	-4.5	41.1*	-1.9	-1.0
C/C(=N\NC(=O)c1ccc(NS(=O)(=O)c2cccs2)cc1)c1ccc(O)cc1O	1.5	-1.4	42.1*	-4.1	-0.4
Oc1cc(O)cc(/C=C/c2ccc(O)c(O)c2)c1	0.5	-2.0	59.5*	-2.9	0.9
COc1ccc(-c2n[nH]c(C(F)(F)F)c2-c2cc3ccccc3o2)c(O)c1	-2.1	-0.7	43.3*	-10.4	1.1
COCCNC(=O)c1onc(CSc2ccccc2C)c1C(=O)O	5.3	22.0*	-6.3	-5.4	4.0
Cc1c2cc(O)c(=O)cc-2oc2cc(O)c(O)cc12	15.1*	1.1	-30.5	10.5	-8.6
CCOc1ccc(OCC(=O)Nc2cc3c(cc2C(=O)O)OCCCO3)cc1	5.9	0.5	9.6	0.9	-2.1
O=C(OCC(=O)N1CCN(C(=O)c2ccco2)CC1)c1cc(-c2ccco2)nc2ccccc12	nt	nt	44.8*	5.8	-5.3
Fc1ccc2c(c1)C(c1ccc(N3CCOCC3)cc1)=NNC(c1cccs1)=N2	nt	nt	40.5*	-7.2	-5.4
CCCc1cc(=O)n2[nH]c(-c3ccc(OC)cc3)nc2n1	0.2	-2.5	32.0	0.0	-5.3
SMILES	DDE Tn7 FP inh	DDE Tn6 FP inh	Neddyl block	PKA-R2B activ	PKA-R1A act
O=C(N/N=C/c1sc(N2CCOCC2)nc1-c1ccccc1)c1cccc(S(=O)(=O)N2CCOCC2)c1	1.8	-7.2	37.2*	-12.4	-2.3
O=C(C(=O)N1CCN(S(=O)(=O)c2cccc(C(F)(F)F)c2)CC1)c1cccc(C(F)(F)F)c1	-0.6	-6.5	nt	nt	nt
COc1ccc(Nc2nc(N3CCCCC3)nc3ccccc23)c(OC)c1	-1.5	-5.2	40.1*	-2.6	-1.0
CCCn1c(C)cc(/C=C(\C#N)C(=O)OCC(=O)Nc2ccc(OC)c(Cl)c2)c1C	-4.3	5.4	nt	-0.2	-14.5
COC(=O)[C@]12C[C@H](CC(=O)N3CCCCC3)C(=O)N(CCC3=CCCCC3)C1=C[C@H](COCc1ccccc1)O[C@@H]2C	1.3	3.9	nt	nt	nt
COC(=O)[C@]12C[C@H](CC(=O)NCc3cccs3)C(=O)N(CCC3=CCCCC3)C1=C[C@H](COCc1ccccc1)O[C@@H]2C	2.6	0.2	nt	nt	nt
O=C(NCCN1CCc2ccccc2C1)Nc1ccc([N+](=O)[O-])cc1	14.9*	-2.7	-28.2	-7.2	-7.8
COc1ccc2[nH]c(C(=O)O)c(NS(=O)(=O)c3ccc(C)cc3C)c2c1	2.1	0.9	48.4*	4.8	-0.8
Cn1c(-c2sc3cc(C(F)(F)F)cnc3c2-c2ccccn2)n[nH]c1=S	-1.8	-11.8	-6.0	nt	nt
Cc1noc(C)c1S(=O)(=O)N1CCCc2nc(-c3ccccc3)ccc21	-2.7	3.8	nt	nt	nt
FC(F)(F)Oc1cccc(Cn2ccc3ccc(-c4ccc5ccn(Cc6ccccc6)c5c4)cc32)c1	6.6	-3.2	nt	nt	nt
CCN(CC)C(=O)CSc1nnc(-c2ccccn2)n1C	1.4	5.5	nt	nt	nt
O=c1[nH]c2c(s1)C=Nc1ccccc1N2	30.2*	7.1	-20.7	-9.2	-6.7
CCn1cc(C(=O)NCCC(C)C)c(=O)c2cc(F)c(N3CCN(C)CC3)cc21	-7.0	-0.3	44.3*	-2.7	-14.1
Cc1ccc(-c2ccc(CCC(=O)O)n2CC(=O)O)cc1	nt	nt	42.0*	2.5	-2.0
CN1CC(c2ccccc2)C2(SC(=S)N(Cc3ccco3)C2=O)C12C(=O)Nc1ccccc12 (stereo unspecified)	14.8*	1.6	-2.4	-7.9	-3.0
COC(=O)c1cccc(OC[C@@H](O)CN2CCC(C(O)(c3ccccc3)c3ccccc3)CC2)c1	-1.9	4.9	nt	nt	nt
Cc1nc(N2CCN(C(=O)c3ccc(Cl)cc3)CC2)c(C#N)c2c1COC(C)(C)C2	-1.1	2.7	40.9*	-12.0	-1.7
CC(C)CC(NC(=O)OCc1ccccc1)C(=O)NCC(=O)NCC(=O)OCc1ccccc1 (stereo unspecified)	5.7	5.5	nt	nt	nt
COc1ccccc1CNc1ncnc2cc(Cl)ccc12	10.5	3.0	i	0.7	1.6
C/C(=N\NC(=O)c1ccc(NS(=O)(=O)c2cccs2)cc1)c1ccccc1	-1.6	1.7	5.4	-1.8	-4.7
COc1cc(/C=C/C(=O)OCC(=O)Nc2ccc(C)c(S(=O)(=O)N3CCCCC3)c2)ccc1O	-6.0	1.5	37.0	-9.7	16.9
S=c1[nH]nc2ccc3ccccc3n12	4.0	5.8	38.3*	nt	nt
CCOC(=O)C1=C(c2ccccc2)NC(SCC(=O)Nc2ccc(C)cc2)=C(C#N)C1c1ccco1 (stereo unspecified)	nt	nt	20.1	2.8	-3.1
NC(N)=N/N=C/c1ccc2cccc(OCc3ccccc3)c2n1	3.8	-9.8	44.9*	-4.2	-4.4
CCC(=O)Nc1nnc(-c2ccncc2)s1	7.4	9.2	52.2*	-0.6	7.2
C[C@H]1[C@@H](OC(=O)Nc2ccccc2C(F)(F)F)CC[C@@]23CCCN2C(=O)CCC[C@@H]13	-6.5	1.9	nt	nt	nt
Oc1ccc(N=Cc2ccc(-c3cccs3)s2)cc1	-5.4	18.5*	nt	-0.5	3.0
C=CCn1c(COc2ccc(C)cc2)nnc1SCC(=O)Nc1ccc(Oc2ccccc2)cc1	1.0	1.4	nt	nt	nt

From PubChem
